Screening data as filed in PubChem.
Compounds with a hit are over-represented: about 1.8% of the library has one in this group of screens.
HDAC3 inh: human HDAC3 inhibition | inhibition, % at 8.3 µM | 0.15% of 320,000 active | recombinant HDAC3, fluorogenic peptide/trypsin coupled, fluorescence; in the data active = inhibition above about 26%, passing the limit was not always enough; inconclusive = no clear call, values can overlap the other calls
HKDC1 inh: inhibitors of human hexokinase HKDC1; 0.16% of 340,000 active; Q2TB90; AID 493160; recombinant HKDC1, G6PDH/diaphorase resazurin coupled fluorescence; inhibition, % at 20 µM;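 active = inhibition above about 35% when tested at 20 µM, limit read from the data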;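 note: plate controls were DMSO wells with enzyme for no effect and DMSO wells lacking enzyme for full effect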
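Incubation: 90 min at room temperature in dark / Material: recombinant HKDC1 (HK5) hexokinase enzyme, produced in-house / Quantity: enzyme 5 µg/mL final / Compound: one dose of 20 µM, 1% DMSO / Reagent: glucose and ATP substrates / Buffer or medium: Tris pH 8.0 buffer with MgCl2, Tween-20, BSA, BME / Technique: resorufin fluorescence at 613 nm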
AI-2 QS mod: modulates the Vibrio harveyi AI-2 quorum sensing system; Vibrio harveyi JMH597 AI-2 luminescence/OD600 ratio, 9 h; stronger effect = lower value; strain lacks LuxN and CqsS sensors; 0 = neutral-control median; activity change, % at 7.5 µM; 0.4% of 300,000 active; AID 2094; in the data active = activity change below about -75%, passing the limit was not always enough; inconclusive = no clear call, values can overlap the other calls;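 note: luminescence divided by OD600 gain over 9 h not by final OD600 alone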
ATG4B inhibitor: blocks human ATG4B protease cleavage of LC3 substrate. ATG4B cleavage of LC3-PLA2, NBD-HPC fluorescence, 1 h. inhibition, % at 8.33 µM. Q9Y4P1. AID 504462. 0.51% of 340,000 active; in the data active = inhibition above about 40%
Bfl-1 A1 inh: inhibitors of the anti-apoptotic protein A1, read as caspase activation | caspase activation, % (test concentration not listed) | 0.066% of 330,000 active | MEF A1-2A-BIM cells, Caspase-Glo 3/7 luminescence, 3 h; percent of clofoctol response, vehicle zero;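 active = over half of replicate activation scores above 10%, or exactly half above 10 with the replicate mean above 10; inconclusive = replicate mean below 10 yet half the replicates above 10; inactive = over half of replicates below 10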
LANA-H2B inh: blocks KSHV LANA binding to histone H2A/H2B | cell-free LANA-H2A/H2B peptide, fluorescence polarization | inhibition, % (no concentration beside the values) | 0.6% of 320,000 active | AID 2629; in the data active = inhibition mostly above about 10%, no sharp cut-off; inactive = mostly below about 6.7%
* marks the source's active call; other numbers are inactive results; ? = inconclusive; nt = not tested or not shown; + = active, no number.

SMILES	HDAC3 inh	HKDC1 inh	AI-2 QS mod	ATG4B inhibitor	Bfl-1 A1 inh	LANA-H2B inh
O=Cc1c[nH]c2cccc(OCc3ccccc3)c12	nt	4.1	nt	22.8	nt	nt
Cc1ccccc1-n1c(SCC(=O)NC2CCS(=O)(=O)C2)nc2ccccc2c1=O (stereo not given)	nt	5.9	nt	-5.3	nt	nt
COc1ccc(CC(=O)OCC(=O)Nc2cccc(C(C)=O)c2)cc1OC	nt	2.5	nt	-16.3	nt	nt
Cc1ccc(C(=O)c2coc3cc([N+](=O)[O-])c(O)c([N+](=O)[O-])c23)cc1	4.9	14.6	-90.2*	4.2	-0.8	-0.4
COc1ccccc1N1CCN(C(=O)c2cc3c(=O)n4cccc(C)c4nc3s2)CC1	-8.3	5.8	nt	-1.5	0.0	26.1*
Cc1cccc(NC(=O)c2ccc([N+](=O)[O-])o2)n1	-8.7	3.2	-88.9*	-10.5	-0.3	0.1
CCCc1c(C(=O)NNc2ccccc2OC)cnn1-c1ccccc1	0.8	-0.6	27.0	-2.4	-1.6	17.8*
COc1ccc(C(=O)CSc2nnc(CNc3ccc(C)cc3C)o2)cc1	1.6	1.2	31.9	-19.8	-0.1	-5.3
COCCCn1c(=O)/c(=C\c2ccc(OC(F)F)c(OC)c2)s/c1=C(/C#N)C(N)=O	-0.1	-6.9	22.0	-11.7	-0.4	29.2*
C[C@@H](N)C(=O)NC[C@H]1O[C@@H](n2cnc3c(N)ncnc32)[C@H](O)[C@@H]1O	nt	-5.1	nt	2.7	nt	nt
CC(C)(C)C(=O)N1CCCC1C(=O)O (stereo not given)	-5.2	-4.8	10.0	-13.9	-1.4	27.6*
CCc1ccc(CNC(=O)CN2C(=O)COc3ccccc32)cc1	-3.1	-2.1	4.3	6.5	-2.1	12.1*
CC(OC(=O)C1CCCC1)C(=O)Nc1ccc(C(N)=O)cc1 (stereo not given)	1.7	-5.5	nt	-0.2	0.2	0.8
Cc1ccc(S(=O)(=O)ON2C(=O)c3ccccc3C2=O)c(C)c1	59.1*	21.2	nt	15.3	2.7	0.1
Cc1ccc2cc(C#N)c(NCCNC(=O)C3CCC3)nc2c1C	-46.5	0.6	1.2	2.6	0.0	53.1*
Cc1ccc(Sc2ccc(/C=N/O)cc2[N+](=O)[O-])cc1	4.8	2.5	-76.3*	4.3	1.8	4.9
Fc1ccc(OCc2nn[nH]n2)c(F)c1	-2.2	-0.3	12.8	1.1	1.3	0.1
CCOC(=O)c1cc(CC)sc1NC(=O)c1cc(OC)c(OC)c(OC)c1	-4.8	-2.8	-5.9	-12.9	0.0	-4.1
CN(C)CC1CCCCC1OC(=O)/C=C/c1ccc(Cl)cc1Cl (stereo not given)	4.6	-0.1	5.1	0.4	-0.2	-0.8
CC1CC2(C)C(=CC1=O)CCC1C2C(O)CC2(C)C1CCC2(O)C(=O)CO (stereo not given)	nt	-2.4	nt	-8.8	nt	nt
COc1cccc(/C=N/NC(=O)CNC(=O)c2cccs2)c1O	nt	-11.3	24.9	-0.6	-1.7	0.1
C=CCC[C@@H](Cc1ccc(F)cc1)C(=O)OC[C@@H](Cc1c[nH]c2ccccc12)NC(=O)[C@@H](CC=C)CC(=O)N(CCO)Cc1ccccc1	-2.5	1.5	nt	-5.7	-0.4	+
CCCCOc1ccc(SCCCN2CCOCC2)cc1	nt	-6.4	nt	-10.8	nt	nt
Cn1cc(C(=O)C(=O)N2CCCCC2)c2ccccc21	nt	1.2	nt	-7.4	nt	nt
CC1(C)Cc2c(cnn2-c2cccc(F)c2)C(NC(=O)CSc2ccccn2)C1 (stereo not given)	8.1	-3.8	6.3	-3.8	0.6	-4.2
SMILES	HDAC3 inh	HKDC1 inh	AI-2 QS mod	ATG4B inhibitor	Bfl-1 A1 inh	LANA-H2B inh
Cc1ccc(-n2nc3c(N4CCC(C(=O)N5CCCCCC5)CC4)nnc(C)c3c2C)cc1	-1.5	-4.1	23.7	70.8*	0.2	-4.7
c1ccc2c(c1)nc1n2CCC1	nt	-5.0	nt	5.9	nt	nt
COC(=O)C1C(O)C(C)C(O)C(C)(O)/C=C\C=C(/C)C(=O)Nc2c(C)c(OC(C)=O)c3c(c2O)C(=O)C(C)=C2OCOC(=C23)/C(C)=C/C(C)(O)C(O)C(C)C1O (stereo not given)	11.5	13.1	-159.8*	-6.0	-0.3	2.6
O=C(c1ccco1)N1CCN(Cc2nnc(-c3ccccc3)o2)CC1	-4.1	0.8	14.7	-9.2	-1.1	2.3
Fc1ccccc1CSc1nnc(-c2cccnc2)o1	-4.5	-7.4	-92.2*	-11.2	-0.5	1.2
CN1C(=O)C2(NCCc3c2[nH]c2ccccc32)c2ccccc21 (stereo not given)	5.0	-1.2	85.8	-1.5	-0.1	-0.7
NS(=O)(=O)c1ccc(NC(=O)COC(=O)CCCN2C(=O)c3cccc4cccc(c34)C2=O)cc1	1.3	-3.2	nt	-34.1	-1.1	3.7
CCOc1ccccc1NC(=O)COC(=O)c1c[nH]c2ccccc12	nt	5.4	nt	-5.2	nt	nt
NS(=O)(=O)c1ccc(N2C(=O)C(=O)/C(=C(/O)c3ccccc3)C2c2ccc(Cl)cc2)cc1 (stereo not given)	nt	3.8	22.1	-2.1	1.7	-4.7
COc1cc(NC(=O)CN(c2ccc(C)cc2)S(=O)(=O)c2c(C)noc2C)cc(OC)c1	3.3	1.4	nt	7.9	0.5	-2.8
CC(=O)N(C)c1ccc(NC(=O)C(Sc2ccccc2)c2ccccc2)cc1 (stereo not given)	1.8	-0.8	23.8	-7.0	-0.1	-2.2
O=C(NCCCO)C(=O)Nc1cc2c3c(c1)CCC(=O)N3CCC2	2.5	-2.4	11.3	-4.3	0.7	18.6*
CN1CCCN(C(c2ccccc2)c2ccc(Cl)cc2)CC1 (stereo not given)	nt	10.7	6.4	-1.4	nt	29.1*
Cc1cc(/C=N/NC(=O)C(O)(c2ccccc2)c2ccccc2)c(C)n1-c1ccc(C(=O)O)cc1	nt	-9.6	16.6	17.8	0.5	-5.3
CCc1c(N)nc(N)nc1Nc1ccccc1Cl	nt	-3.2	nt	5.7	nt	nt
C=CCC[C@@H](Cc1ccc(F)cc1)C(=O)OC[C@@H](NC(=O)[C@@H](CC=C)CC(=O)N(CCO)Cc1ccccc1)c1ccccc1	38.0*	0.7	nt	25.0	0.1	3.0
NC(=O)NC(=O)CC1S/C(=N/N=C/c2ccccc2)NC1=O (stereo not given)	7.2	-1.2	4.1	-0.5	1.1	1.8
CCN(C(=O)CSC1=Nc2ccccc2C2CC=NN12)C1CCS(=O)(=O)C1 (stereo not given)	4.5	-11.3	23.6	-11.3	0.1	-3.6
COc1ccccc1/C=C/C(=O)OCC(=O)c1cc(C)n(C)c1C	5.1	-1.7	nt	13.1	0.6	+
O=[N+]([O-])c1c(Nc2ccc(O)cc2)cc(Cl)c2nonc12	6.5	17.2	-174.4*	4.7	1.2	-4.5
O=C1C2C3C=CC(C3)C2C(=O)N1Nc1ccc([N+](=O)[O-])cc1[N+](=O)[O-] (stereo not given)	0.0	1.3	31.3	-2.5	0.0	16.0*
O=C(NCc1cccnc1)c1sc2ccccc2c1Cl	6.8	-9.7	8.1	-0.6	2.0	-3.5
CCOc1cc2c3c(c1)C(C)=CC(C)(C)N3C(=O)C2=O	nt	16.6	27.5	5.1	1.1	13.3*
